Key:
[1] = Induction of nitric oxide release in phosphate buffer at pH 7.4 at 0.1 mM after 6 hrs by Griess method in presence of 0.5 mM of N-acetylcysteine; assay type: physicochemical; conditions: pH 7.4, 6 h, 100 µM
Procedure, shortened: (§1)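 Compound in DMF diluted to final 10^-4 M in 1:1 50 mM phosphate buffer pH 7.4/MeOH with 5×10^-4 M N-acetylcysteine, 37 °C. Aliquot mixed with Griess reagent, 10 min at room temperature, A546 read. Nitrite quantified against sodium nitrite standards (10–80 nmol/mL); NO expressed as mol/mol. n = 4 reaction mixtures per compound.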

HL-60(TB) = assay: Cytotoxicity against human HL-60(TB) cells assessed as cell growth at 10^-5 M after 48 hrs by SRB assay; assay type: functional; conditions: HL-60, 48 h, read-out: Activity
Procedure, shortened: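 NCI 60-cell-line one-dose screen: compound added to cultures at a single concentration of 10^-5 M, incubated 48 h. End point by sulforhodamine B protein staining, read spectrophotometrically. Value is percent growth of treated cells relative to untreated control cells.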

MDA-MB-468 = assay: Cytotoxicity against human MDA-MB-468 cells assessed as cell growth at 10^-5 M after 48 hrs by SRB assay; assay type: functional; conditions: MDA-MB-468, 48 h, read-out: Activity
Procedure, shortened: (§2)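 NCI 60-cell-line primary one-dose screen across nine tumour subpanels. Compound added at a single concentration of 10^-5 M and cultures incubated 48 h. Endpoint was sulforhodamine B protein staining read spectrophotometrically, with growth expressed as percent of untreated control cells.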

Rattus norvegicus = assay: Antiinflammatory activity in albino rat assessed as inhibition of carrageenan-induced paw edema at 0.28 mmol/kg, po after 2 hrs relative to control; assay type: functional
Procedure, shortened: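 Adult male albino rats (120–140 g), four per group, fasted 24 h with water allowed. Test agent suspended in 0.5% w/v aqueous CMC and given orally at 0.28 mmol/kg; controls received CMC alone. After 30 min, 0.1 mL fresh 1% carrageenan in saline was injected subplantar into the right hind paw and saline into the left. Paw thickness was measured by Vernier caliper; % inhibition = [(VR−VL)control − (VR−VL)treated]/(VR−VL)control ×100. Mean ± SEM, one-way ANOVA.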

NCI-H522 = assay: Cytotoxicity against human NCI-H522 cells assessed as cell growth at 10^-5 M after 48 hrs by SRB assay; assay type: functional; conditions: NCI-H522, 48 h, read-out: Activity; procedure, shortened: as §2
MDA-MB-231 = assay: Cytotoxicity against human MDA-MB-231 cells assessed as cell growth at 10^-5 M after 48 hrs by SRB assay; assay type: functional; conditions: MDA-MB-231, 48 h, read-out: Activity; procedure, shortened: as §2
SF-295 = assay: Cytotoxicity against human SF295 cells assessed as cell growth at 10^-5 M after 48 hrs by SRB assay; assay type: functional; conditions: SF-295, 48 h, read-out: Activity; procedure, shortened: as §2
OVCAR-8 = assay: Cytotoxicity against human OVCAR8 cells assessed as cell growth at 10^-5 M after 48 hrs by SRB assay; assay type: functional; conditions: OVCAR-8, 48 h, read-out: Activity; procedure, shortened: as §2
SR = assay: Cytotoxicity against human SR cells assessed as cell growth at 10^-5 M after 48 hrs by SRB assay; assay type: functional; conditions: read-out: Activity
Procedure, shortened: (§3)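 NCI-60 one-dose screen across nine tumour subpanels. Each agent added once at 10^-5 M, cultures incubated 48 h. Endpoint is sulforhodamine B protein staining read spectrophotometrically. Output is percent growth of treated cells relative to untreated controls.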

UO-31 = assay: Cytotoxicity against human UO31 cells assessed as cell growth at 10^-5 M after 48 hrs by SRB assay; assay type: functional; conditions: UO-31, 48 h, read-out: Activity; procedure, shortened: as §3
ACHN = assay: Cytotoxicity against human ACHN cells assessed as cell growth at 10^-5 M after 48 hrs by SRB assay; assay type: functional; conditions: read-out: Activity; procedure, shortened: as §2
SNB-19 = assay: Cytotoxicity against human SNB19 cells assessed as cell growth at 10^-5 M after 48 hrs by SRB assay; assay type: functional; conditions: SNB-19, 48 h, read-out: Activity; procedure, shortened: as §3
CAKI-1 = assay: Cytotoxicity against human CAKI-1 cells assessed as cell growth at 10^-5 M after 48 hrs by SRB assay; assay type: functional; conditions: CAKI-1, 48 h, read-out: Activity; procedure, shortened: as §2
HT-29 = assay: Cytotoxicity against human HT-29 cells assessed as cell growth at 10^-5 M after 48 hrs by SRB assay; assay type: functional; conditions: HT-29, 48 h, read-out: Activity; procedure, shortened: as §2
HOP-62 = assay: Cytotoxicity against human HOP62 cells assessed as cell growth at 10^-5 M after 48 hrs by SRB assay; assay type: functional; conditions: HOP-62, 48 h, read-out: Activity; procedure, shortened: as §2
786-0 = assay: Cytotoxicity against human 786-0 cells assessed as cell growth at 10^-5 M after 48 hrs by SRB assay; assay type: functional; conditions: 786-0, 48 h, read-out: Activity; procedure, shortened: as §2
[2] = Cytotoxicity against human EKVX cells assessed as cell growth at 10^-5 M after 48 hrs by SRB assay; assay type: functional; conditions: read-out: Activity; procedure, shortened: as §2
MCF7 = assay: Cytotoxicity against human MCF7 cells assessed as cell growth at 10^-5 M after 48 hrs by SRB assay; assay type: functional; conditions: MCF7, 48 h, read-out: Activity; procedure, shortened: as §2
Malme-3M = assay: Cytotoxicity against human MALME-3M cells assessed as cell growth at 10^-5 M after 48 hrs by SRB assay; assay type: functional; conditions: read-out: Activity; procedure, shortened: as §2
SK-OV-3 = assay: Cytotoxicity against human SKOV3 cells assessed as cell growth at 10^-5 M after 48 hrs by SRB assay; assay type: functional; conditions: SK-OV-3, 48 h, read-out: Activity; procedure, shortened: as §3
SNB-75 = assay: Cytotoxicity against human SNB75 cells assessed as cell growth at 10^-5 M after 48 hrs by SRB assay; assay type: functional; conditions: SNB-75, 48 h, read-out: Activity; procedure, shortened: as §3
NCI/ADR-RES = assay: Cytotoxicity against human NCI/ADR-RES cells assessed as cell growth at 10^-5 M after 48 hrs by SRB assay; assay type: functional; conditions: read-out: Activity; procedure, shortened: as §2
U-251 = assay: Cytotoxicity against human U251 cells assessed as cell growth at 10^-5 M after 48 hrs by SRB assay; assay type: functional; conditions: U-251, 48 h, read-out: Activity; procedure, shortened: as §3
[3] = Induction of nitric oxide release in phosphate buffer at pH 7.4 at 0.1 mM after 5 hrs by Griess method in presence of 0.5 mM of N-acetylcysteine; assay type: physicochemical; conditions: pH 7.4, 5 h, 100 µM; procedure, shortened: as §1
IGROV-1 = assay: Cytotoxicity against human IGROV1 cells assessed as cell growth at 10^-5 M after 48 hrs by SRB assay; assay type: functional; conditions: IGROV-1, 48 h, read-out: Activity; procedure, shortened: as §2
SF-268 = assay: Cytotoxicity against human SF268 cells assessed as cell growth at 10^-5 M after 48 hrs by SRB assay; assay type: functional; conditions: SF-268, 48 h, read-out: Activity; procedure, shortened: as §2
OVCAR-4 = assay: Cytotoxicity against human OVCAR4 cells assessed as cell growth at 10^-5 M after 48 hrs by SRB assay; assay type: functional; conditions: OVCAR-4, 48 h, read-out: Activity; procedure, shortened: as §2
NCI-H460 = assay: Cytotoxicity against human NCI-H460 cells assessed as cell growth at 10^-5 M after 48 hrs by SRB assay; assay type: functional; conditions: NCI-H460, 48 h, read-out: Activity; procedure, shortened: as §2
RPMI-8226 = assay: Cytotoxicity against human RPMI8226 cells assessed as cell growth at 10^-5 M after 48 hrs by SRB assay; assay type: functional; conditions: RPMI-8226, 48 h, read-out: Activity; procedure, shortened: as §2

For `CCn1c(SC/C(=N/O)c2ccccc2)nnc1-c1ccc(OC)c(OC)c1`, the Activity [1] was 0.2 mol/mol, the growth at 10 µM (HL-60(TB)) was 95.8% and the growth at 10 µM (MDA-MB-468) was 111%. For the same compound, the inhibition in vivo at 280 µmol/kg (Rattus norvegicus) was 67%, the growth at 10 µM (NCI-H522) was 89.4% and the growth at 10 µM (MDA-MB-231) was 104%. The growth at 10 µM (SF-295) was 146%, the growth at 10 µM (OVCAR-8) was 104% and the growth at 10 µM (SR) was 95.4%. For the same compound, the growth at 10 µM (UO-31) was 85.4%, the growth at 10 µM (ACHN) was 103% and the growth at 10 µM (SNB-19) was 99.9%. For the same compound, the growth at 10 µM (CAKI-1) was 102%, the growth at 10 µM (HT-29) was 100% and the growth at 10 µM (HOP-62) was 85.9%. The growth at 10 µM (786-0) was 115%, the growth at 10 µM [2] was 102% and the growth at 10 µM (MCF7) was 118%. For the same compound, the growth at 10 µM (Malme-3M) was 94.8%, the growth at 10 µM (SK-OV-3) was 96.4% and the growth at 10 µM (SNB-75) was 90.3%. For the same compound, the growth at 10 µM (NCI/ADR-RES) was 103%, the growth at 10 µM (U-251) was 101% and the Activity [3] was 0.25 mol/mol. It also gave a growth at 10 µM (IGROV-1) of 106%, a growth at 10 µM (SF-268) of 101% and a growth at 10 µM (OVCAR-4) of 97.5%. For the same compound, the growth at 10 µM (NCI-H460) was 105% and the growth at 10 µM (RPMI-8226) was 101%.

From ChEMBL document CHEMBL2390929, “New nitric oxide donating 1,2,4-triazole/oxime hybrids: synthesis, investigation of anti-inflammatory, ulceroginic liability and antiproliferative activities” (Bioorg Med Chem, 2013)
